The test system of one series is Salmonidae. As to the kind of experiment: Thermal stabilization of salmon sperm duplex DNA assessed as melting temperature by FRET assay.
Series [1] has as its system T-24. As to the kind of experiment: Binding affinity to wild type HRAS quadruplex DNA in human T24 cells assessed as reduction in gene expression at 0.5 to 5 uM treated for 24 hrs prior to transfection measured 72 hrs post transfection by dual-luciferase reporter gene assay relative to control. The format is cell-based. Also noted: scale not given: the % may be the effect or the level left. Put shortly: (§1)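 T24 cells pretreated 24 h with ligand (0.5, 2.5, 5 μM). Then co-transfected with jet-PEI: firefly reporter (250 ng/well), either HRAS promoter wild type, HRAS promoter with 4 point mutations in the quadruplex motifs, or IL-8 promoter, plus CMV-Renilla (10 ng/well). Dual-Glo read 72 h post-transfection. Firefly/Renilla expressed as T/C × 100 relative to untreated cells.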
(In general: A reporter such as luciferase makes a cellular process visible.)

The nature of series [2]: Binding affinity to mouse KRAS G-quadruplex FAM-GCGGGAGGGAGGGAAGGAGGGAGGGAGGGAG-TAMRA DNA assessed as quenching of fluorescence emission by FRET titration assay. A digest of the protocol:
(§2)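 FRET titration of 200 nM oligonucleotide dual-labelled at its ends with carboxyfluorescein (donor) and tetramethylrhodamine (acceptor), in 50 mM Tris-HCl with KCl (100 mM for htelo and hras-1, 10 mM for KRAS and hras-2). Ligand binding quenches the emission, mainly the acceptor at 580 nm. The fraction of filled sites was fitted to the Hill equation to give apparent KD and the Hill coefficient.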

Series [3] has as its system NIH3T3. In words: Cellular uptake in mouse NIH/3T3 cells assessed as accumulation in nucleoli at 2.5 uM after 4 hrs by propidium iodide staining-based confocal microscopic analysis. As to conditions: nih3t3, 4 h. The format is ADME, cell-based. Put shortly: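 NIH 3T3 cells on coverslips treated with 2.5 μM ligand for 2 or 4 h. Fixed with paraformaldehyde, DRP1 immunostained (FITC), nuclei stained with propidium iodide. Confocal imaging with 543 nm excitation of ligand fluorescence.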

Series [4] relates to T-24. As to the kind of experiment: Binding affinity to HRAS G-quadruplex DNA in human T24 cells assessed as reduction in p21HRAS level at 5 uM after 72 hrs by immunoblotting analysis relative to control. The format is cell-based. Also noted: scale not given: the % may be the effect or the level left. A digest of the protocol: (§3)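 T24 cells treated with 5 μM ligand for 48 or 72 h. Lysates (30 μg) run on 12% SDS-PAGE and immunoblotted with monoclonal anti-HRAS and β-actin antibodies, with HRP detection. HRAS level = (p21HRAS/β-actin treated)/(p21HRAS/β-actin untreated) × 100.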
A general note: Immunoblotting shows a protein as a band on a membrane.

Series [5] concerns HEK293. As to the kind of experiment: Cytotoxicity against human HEK293 cells expressing wild type HRAS at 1 to 30 uM after 72 hrs by resazurin assay. The class given is cell-based. As to conditions: HEK293, 72 h. Put shortly: (§4)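 Cells seeded at 3000 per well the day before treatment, grown in DMEM with 10% FBS. Ligand added at 1, 2.5, 5, 10, 20, 30 μM for 72 h. Viability measured by resazurin and expressed as % of untreated cells; mean of three independent measurements. IC50 is the concentration reducing proliferation by 50%.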
In general terms: The colour change of resazurin is a common sign of viable cells or microbes.

For series [6], the system named is T-24. In words: Cellular uptake in human T24 cells at 0.5 to 10 uM after 8 hrs by flow cytometric analysis. The class given is ADME, cell-based. As to conditions: t-24, 8 h. A digest of the protocol: (§5)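 Cells plated at 5 × 10^4 per well and treated next day with ligand at […] for 8 h. Then trypsinized, resuspended in PBS and analysed by flow cytometry (488 nm excitation, FL3 680 nm, log scale), at least 10,000 cells per sample. Uptake read from intrinsic ligand red fluorescence.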

In series [7] the test system is T-24. As to the kind of experiment: Binding affinity to HRAS quadruplex DNA mutant in human T24 cells assessed as reduction in gene expression at 0.5 to 5 uM treated for 24 hrs prior to transfection measured 72 hrs post transfection by dual-luciferase reporter gene assay relative to control. The format is cell-based. Put shortly: as §1
The species named for series [8] is Homo sapiens. As to the kind of experiment: Thermal stabilization of human HRAS2 G-quadruplex FAM-CGGGGCGGGGCGGGGGCGGGGGCG-TAMRA DNA assessed as as change in melting temperature at 1:1 DNA:ligand ratio by FRET assay. A digest of the protocol:
(§6)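 FRET melting in 50 mM Tris-HCl pH 7.4 with an equimolar ligand:quadruplex ratio (r = 1). Conditions: NRAS RNA and hras-2 in 10 mM KCl; hras-1 in 100 mM KCl, with ΔTM taken from its second transition. Ramp 1 °C/min from 20 to 95 °C after 5 min equilibration. TM and ΔTM (±0.5 K) versus ligand-free quadruplex.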

Series [9] has as its system NIH3T3. As to the kind of experiment: Cellular uptake in mouse NIH/3T3 cells at 0.5 to 10 uM after 8 hrs by flow cytometric analysis. Particulars: nih3t3, 8 h. The class given is ADME, cell-based. A digest of the protocol:
as §5

For series [10], the species on record is Homo sapiens. As to the kind of experiment: Thermal stabilization of human NRAS G-quadruplex FAM-GGGAGGGGCGGGUCUGGG-TAMRA RNA assessed as change in melting temperature at 1:1 DNA:ligand ratio by FRET assay. Put shortly: as §6
Series [11] in a line: Binding affinity to human HRAS2 G-quadruplex FAM-CGGGGCGGGGCGGGGGCGGGGGCG-TAMRA DNA assessed as quenching of fluorescence emission by FRET titration assay. Put shortly: as §2
The test system of series [12] is T-24. As to the kind of experiment: Binding affinity to interleukin-8 promoter DNA in human T24 cells at 0.5 to 5 uM treated for 24 hrs prior to transfection measured 72 hrs post transfection by dual-luciferase reporter gene assay relative to control. The format is cell-based. Particulars: in the assay text read “5 uM” for “0.5 to 5 uM”. A digest of the protocol: as §1

The species named for series [13] is Homo sapiens. In words: Thermal stabilization of human telomeric G-quadruplex FAM-TTAGGGTTAGGGTTAGGGTTAGGG-TAMRA DNA assessed as change in melting temperature at 1:5 DNA:ligand ratio by FRET assay. Put shortly:
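FRET melting of 200 nM dual-labelled quadruplex in 50 mM Tris-HCl with KCl (100 mM for htelo and hras-1, 10 mM for KRAS and hras-2). Ligand at r = 5 ([ligand]/[quadruplex]; hras-2 tabulated at r = 4). Samples held 5 min at 20 °C, then heated 1 °C/min to 95 °C. ΔTM is the TM with ligand minus TM without ligand (±0.5 K). For hras-1 both biphasic transitions are given.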

In series [14] the test system is NIH3T3. In words: Cytotoxicity against mouse NIH/3T3 cells at 1 to 30 uM after 72 hrs by resazurin assay. The format is cell-based. Particulars: NIH3T3, 72 h. Put shortly:
as §4

For series [15], the system named is HEK293. In words: Cell cycle arrest in human HEK293 cells expressing wild type HRAS assessed as accumulation at G2/M phase at 10 uM after 24 hrs by FACS analysis. The format is functional, cell-based. A digest of the protocol:
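HEK293 cells (wild-type HRAS) treated with ligand for 24 h. Ethanol-fixed, stained with propidium iodide/RNase A, and analysed by FACS (FL2) for G0/G1, S and G2/M fractions.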

The next series has as its system T-24 (Homo sapiens). As to the kind of experiment: Cellular uptake in human T24 cells after 4 hrs by FACS flow cytometric analysis in presence of dynasore. Particulars: t24, 4 h.
In series [16] the test system is NIH3T3. In words: Cellular uptake in mouse NIH/3T3 cells after 4 hrs by FACS flow cytometric analysis in presence of dynasore. The format is ADME, cell-based. As to conditions: nih3t3, 4 h.
Series [17] has as its system T-24. As to the kind of experiment: Binding affinity to HRAS G-quadruplex DNA in human T24 cells assessed as reduction in p21HRAS level at 5 uM after 72 hrs by immunoblotting analysis relative to control.
Series [18] deals with T-24. As to the kind of experiment: Binding affinity to HRAS G-quadruplex DNA in human T24 cells assessed as reduction in p21HRAS level at 5 uM after 48 hrs by immunoblotting analysis. The class given is cell-based. A digest of the protocol: as §3

A word on the Kd: it is a measure of binding affinity in units of concentration. Broadly, the IC50 is the midpoint of a concentration-inhibition curve.

Activity calls are given as the source filed them. The rule behind the calls is not given here.

With `N=C(N)NCCCNc1c2c(c(NCCCNC(=N)N)c3sccc13)C(=O)c1ccccc1C2=O`, in the series with Salmonidae, the outcome was Active. Also, the Activity in the series with T-24 [1] was found to be 50%; with T-24 [4], 20%. Also, the Kd in [2] was 0.18 µM; in [11], 0.23 µM. For the same molecule, the Drug uptake result with NIH3T3 [3], in the series on T-24 [6], in the series with NIH3T3 [9] and in the series on T-24 (Homo sapiens) was “Active” in each case. For the same molecule, the half-inhibitory concentration (IC50) with HEK293 [5] and with NIH3T3 [14] was > 30 µM throughout. The outcome in the series on T-24 [7], with T-24 [12] and with HEK293 [15] was inactive. Besides, the deltaTm in the series filed under Homo sapiens [8] is 3 K; in the series listed under Homo sapiens [10], 11 K; in the series filed under Homo sapiens [13], 21 K.
Take `N=C(N)NCCCNc1c2c(c(NCCNC(=N)N)c3sccc13)C(=O)c1ccccc1C2=O`: the outcome with Salmonidae and with T-24 [17] was Active. Besides, the Kd in series [2] was 0.23 µM; in series [11], 0.28 µM. Further, the Drug uptake result with NIH3T3 [3], in the series on NIH3T3 [16], in the series with T-24 [6] and in the series with NIH3T3 [9] was “Active” each time. For the same molecule, the Activity in the series on T-24 [4] turned out to be 20%. The IC50 in the series with HEK293 [5] is > 30 µM; with NIH3T3 [14] it was 20 µM. The outcome with T-24 [7], in the series with T-24 [12] and with HEK293 [15] was inactive. Further, the deltaTm in the series listed under Homo sapiens [8] was 3 K; in the series listed under Homo sapiens [10], 11 K; in the series listed under Homo sapiens [13] it was 23 K.
As to `N=C(N)NCCCNc1c2c(c(NCCNC(=N)N)c3ccsc13)C(=O)c1ccccc1C2=O`, the outcome in the series on Salmonidae and with T-24 [17] was Active. The Activity with T-24 [1] amounted to 25%; with T-24 [4] it was 20%. Moreover, the values for the Kd in [2] and in series [11] were 0.21 µM and 0.37 µM, respectively. In addition, the IC50 in the series with HEK293 [5] is 20 µM; in the series with NIH3T3 [14], > 30 µM. Also, the Drug uptake result in the series on T-24 [6], in the series on NIH3T3 [9] and in the series with T-24 (Homo sapiens) was “Active” throughout. The outcome with T-24 [7], in the series on T-24 [12] and with HEK293 [15] was inactive. Moreover, the deltaTm in the series filed under Homo sapiens [8] worked out at 4 K; in the series filed under Homo sapiens [10], 9 K; in the series filed under Homo sapiens [13], 21 K.
Turning to `N=C(N)NCCCCNc1c2c(c(NCCCCNC(=N)N)c3sccc13)C(=O)c1ccccc1C2=O`, the result in the series on Salmonidae and in the series on T-24 [18] was Active. Besides, the Activity came out at 50% in the series on T-24 [1] and 20% in the series on T-24 [4]. The dissociation constant (Kd) in series [2] was 0.27 µM; in [11], 0.28 µM. The Drug uptake result in the series on NIH3T3 [3], in the series with T-24 [6], in the series with NIH3T3 [9] and in the series with T-24 (Homo sapiens) was “Active” each time. In addition, the IC50 in the series on HEK293 [5] and in the series on NIH3T3 [14] was > 30 µM throughout. Moreover, the result in the series with T-24 [7], in the series with T-24 [12] and with HEK293 [15] was inactive. The values for the deltaTm in the series filed under Homo sapiens [8], in the series filed under Homo sapiens [10] and in the series listed under Homo sapiens [13] were 7 K, > 13 K and 34 K, respectively.
Turning to `N=C(N)NCCNc1c2c(c(NCCNC(=N)N)c3sccc13)C(=O)c1ccccc1C2=O`, the result in the series on Salmonidae and with T-24 [18] was Active. In addition, the Activity with T-24 [1] was found to be 25%; in the series on T-24 [4] it was 20%. Also, the equilibrium dissociation constant (Kd) in [2] was determined as 0.25 µM; in series [11], 0.27 µM. Besides, the Drug uptake entry in the series with NIH3T3 [3], in the series on NIH3T3 [16], in the series with T-24 [6] and in the series with NIH3T3 [9] was “Active” in each case. The IC50 in the series with HEK293 [5] is > 30 µM; with NIH3T3 [14], 20 µM. The outcome with T-24 [7], with T-24 [12] and in the series with HEK293 [15] was inactive. Also, the deltaTm in the series filed under Homo sapiens [8] is 3 K; in the series listed under Homo sapiens [10], 5 K; in the series filed under Homo sapiens [13] it was 14 K.

The record behind these values is ChEMBL document CHEMBL2346582, “Guanidino anthrathiophenediones as G-quadruplex binders: uptake, intracellular localization, and anti-Harvey-Ras gene activity in bladder cancer cells” (J Med Chem, 2013).
